Experimental data collected from several papers.
Lines come from different studies, so protocols differ.
Target: Casein kinase I isoform gamma-1 (CSNK1G1, Homo sapiens, UniProt Q9HCP0)

O=C1NC(=O)c2cc(Nc3ccc(F)cc3)c(Nc3ccc(F)cc3)cc21  remaining signal (cell-free assay; 0.5 µM): 96.3%
CNC(=O)c1cc(Oc2ccc(NC(=O)Nc3ccc(Cl)c(C(F)(F)F)c3)cc2)ccn1  inhibition (enzyme activity; inhibitor; 0.3 µM): -16%
N#CCCc1ccc2c(c1)-c1[nH]c3ccc([N+](=O)[O-])cc3c1CC(=O)N2  remaining signal (cell-free assay; 0.5 µM): 81.6%
Cc1cc(NC(=O)c2cccc3cc(-c4cccc5[nH]nc(N)c45)ccc23)ccc1F  activity vs control (enzyme activity; inhibitor; 0.1 µM): 90%
Cc1sc(C(=O)NC2COC2)cc1-n1cc(NC(=O)Nc2c(F)cccc2Cl)cn1  remaining activity (enzyme activity; inhibitor; 10 µM): 101%
COc1ccc2cc(OCC3(C(=O)O)CN(C(=O)c4ccc(F)cc4)C3)ccc2c1  remaining binding (cell-free assay; competition with immobilised ligand; 1 µM): 94%
CC(C)c1ccc(NC(=O)c2cccs2)c(-c2nc3ccccc3[nH]c2=O)c1  activity vs control (enzyme activity; inhibitor; 1 µM): 102%
Cc1ccc(C(=O)Nc2ccc(CN3CCN(C)CC3)c(C(F)(F)F)c2)cc1C#Cc1cnc2cccnn12  remaining activity (enzyme activity; inhibitor; 23.5 nM): 89%
Cc1nc(N2CC[C@@H](O)C2)ncc1-c1cc(C(F)(F)F)cc2[nH]ncc12  remaining binding (cell-free assay; competition with immobilised ligand; 1 µM): 78%
CC(C)(O)[C@H]1CC[C@H](Nc2ccc3ncc(-c4cccc(C(F)(F)F)c4)n3n2)CC1  remaining activity (enzyme activity; inhibitor; 1 µM): 93%
CS(=O)(=O)N1CCCC(NC(=O)[C@H](CCC2CCCCC2)NC(=O)c2ccc(CNc3ncnc4c3nnn4-c3ccccc3)cc2)C1 (some centres unmarked)  remaining binding (cell-free assay; competition with immobilised ligand; 0.1 µM): 100%
COc1cc2ncnc(Nc3ccc(Oc4ccccc4)cc3C)c2cc1OC  inhibition (enzyme activity; inhibitor; 1 µM): 8%
COc1cc2ncnc(Nc3ccc(F)c(Cl)c3)c2cc1OCCCN1CCOCC1  remaining signal (cell-free assay; 0.5 µM): 99.5%
C[C@H](c1cccc(C#N)c1)n1cc(Cl)cc(C(N)=O)c1=N  remaining binding (cell-free assay; competition with immobilised ligand; 1 µM): 96%
Cc1ccc(Nc2nccc(N(C)c3ccc4c(C)n(C)nc4c3)n2)cc1S(N)(=O)=O  inhibition (enzyme activity; inhibitor; 10 µM): -8%
c1cnn2ncc(-c3ccnc(N4CCC45COC5)n3)c2c1  remaining binding (binding; 1 µM): 84%
CS(=O)(=O)N1CCCC(NC(=O)[C@H](CCC2CCCCC2)NC(=O)c2ccc(CNC(=O)c3cnc4ccccn34)cc2)C1 (some centres unmarked)  remaining binding (cell-free assay; competition with immobilised ligand; 0.1 µM): 100%
CCCS(=O)(=O)Nc1ccc(F)c(C(=O)c2c[nH]c3ncc(-c4ccc(Cl)cc4)cc23)c1F  inhibition (enzyme activity; inhibitor; 1 µM): < 10%
CC(C)(C)c1nc2c(s1)c1nc(N)ncc1c1ccc(NS(=O)(=O)c3c(F)cccc3F)c(F)c12  remaining activity (enzyme activity; inhibitor; radiometric; 1 µM): 63%
CNC(=O)c1ccc(Nc2ncc(C(F)(F)F)c(NCc3nccnc3N(C)S(C)(=O)=O)n2)cc1  remaining binding (cell-free assay; competition with immobilised ligand; 0.1 µM): 82%
